Measured values reported in PMC4545688 (Pain, 2015).

Key:
[1] = system: GFP-transfected ACE-1 cells; assay: Prostate cancer cells in vitro growth assay, GFP-transfected ACE-1; type: cell-based, canine; conditions: for effect on cell growth (sensitivity): three day growth assay in vitro
In short: (§1)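 Cells were seeded at 3000 cells/well and allowed to adhere overnight at 37°C, 5% CO2. Test compound or staurosporine was prepared as an 8-point, 3-fold DMSO series from a 10 mM stock, giving a final 500-fold dilution of stocks, in triplicate. After 3 days, growth was measured by CellTiter-Glo luminescence, normalised to the DMSO signal (% control), and IC50 was fitted against concentration.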

parental ACE1 cells = assay: Prostate cancer cells in vitro growth assay, parental ACE1; type: cell-based, canine; conditions: for effect on cell growth (sensitivity): three day growth assay in vitro
In short: as §1

[2] = Spontaneous guarding and flinching in prostate model of bone cancer; type: in vivo, mouse; conditions: 30 mg/kg/day in chow from day 14; days 56 and 63; vs vehicle; 2-min observation
LNCaP = assay: Prostate cancer cell growth in vitro, LNCaP; type: cell-based; conditions: data not shown
[3] = system: Human osteoclast precursors; assay: Osteoclast differentiation assay; type: cell-based; conditions: six days with CSF-1 and RANKL, up to 10 μM
In short: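 Human osteoclast precursors were cultured at 37°C, 5% CO2, with CSF-1 (33 ng/mL), RANKL (66 ng/mL) and test compound (up to 10 μM) or 0.2% DMSO for 6 days. After a medium change, cells were incubated 1 more day. Supernatant acid phosphatase (TRAP5b) was read at 405 nm. Results are expressed as percent inhibition relative to vehicle with or without CSF-1, from six independent experiments.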

[4] = system: CD68+ macrophages and osteoclasts; assay: CD68+ cells in tumor-bearing bone sections; type: in vivo, mouse
In short: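 Mice received intramedullary femoral injection of GFP+ ACE-1 prostate cancer cells. From day 14 they were given test compound in chow (average 30 mg/kg/day) or control chow ad libitum, n=8/group. At day 65, 20 μm decalcified frozen bone sections were stained with rat anti-mouse CD68 (1:2,000), Cy3 secondary and DAPI. Two 400X confocal images were taken per section from three sections per animal, in GFP+ tumor areas. Blinded counts were made per μm3.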

[5] = system: ACE-1 prostate cancer cells; assay: Radiographic number of cancer cell colonies and overall tumor burden; type: in vivo, mouse
In short: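 In the same chow-dosing femoral tumor model, radiographs of tumor-bearing femurs were analysed blind. Images were split into distal and proximal halves and enlarged. Each colony was numbered and traced, defined as a radio-translucent area bounded by radio-opaque woven bone. Colony number per region and total tumor area per femur were recorded, then averaged per treatment group.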

PC-3 = assay: Prostate cancer cell growth in vitro, PC-3; type: cell-based; conditions: data not shown
[6] = Radiographic assessment of tumor-induced bone remodeling; type: in vivo, mouse
In short: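 In the femoral ACE-1 tumor model, compound-formulated chow (average 30 mg/kg/day) or control chow was given ad libitum from day 14 to study end, n=8/group. Radiographs were taken from day 14 and then every 7 days. In blinded analysis, bone lying outside the normal femur diameter (defined from naïve/sham mice) was traced with a mm-calibrated free-form tool. Mean area was calculated per group.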

Rat formalin test = type: in vivo; conditions: 30 mg/kg PO two hours before subplantar formalin; vs vehicle; p<0.05
In short: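 SD rats received test compound at 30 mg/kg or vehicle (0.5% HPMC/1% Tween 80/2.5% DMSO) orally, 2 h before subplantar formalin (0.05 mL, 1%). Hind paw licking time was recorded at 5-minute intervals for 30 minutes, covering the acute and inflammatory phases. Data are the average of two independent experiments with six rats per group per trial.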

[7] = ref [4],[16],[19]; cited from earlier work
[8] = 30 mg/kg/day in chow, distal and proximal ends of femur, vs vehicle, p<0.05
[9] = sustained administration 30 mg/kg/day in chow
[10] = three day growth assay, CellTiter-Glo

## CN[C@@H]1C[C@H]2O[C@@](C)([C@@H]1OC)n1c3ccccc3c3c4c(c5c6ccccc6n2c5c31)C(=O)NC4 [staurosporine, reference compound]
[1]
  effect on cell growth (sensitivity): sensitive
Parental ACE1 cells
  effect on cell growth (sensitivity): sensitive

## FC(F)(F)c1ccc(CNc2ccc(Cc3c[nH]c4ncc(Cl)cc34)cn2)cn1 [PLX3397]
[2]
  time spent guarding tumor-bearing limb: reduced
LNCaP
  effect on prostate cancer cell growth: did not affect
[3]
  osteoclast differentiation (acid phosphatase activity, TRAP5b): inhibited
[4]; GFP+ prostate cancer cells in bone sections, day 65
  viability of cancer cells in tumor cell colony: little effect
[4]; day 65 post-tumor cell injection, chronic treatment, vs vehicle, p<0.05
  number of CD68+ cells per tissue volume: significantly reduced
[5]; [8]
  number of cancer cell colonies: significantly reduced
  total tumor burden area: significantly reduced
[5]; [9]
  attenuation of disease progression: approximately 50%
PC-3
  effect on prostate cancer cell growth: did not affect
[6]; 30 mg/kg/day in chow from day 14, days 14–63, vs vehicle, p<0.05
  extra-periosteal bone formation (periosteal reaction area): significantly reduced
[6]; 30 mg/kg/day in chow, vs prostate cancer + vehicle
  overall radio-opacity of tumor-bearing femur: increase
[6]; [9]
  attenuation of tumor-induced bone remodeling: approximately 50%
Rat formalin test
  hind paw licking time, acute phase (0–5 minutes): analgesic effects
  hind paw licking time, inflammatory phase (10–30 minutes): analgesic effects
[7]
  crossing of the blood brain barrier: does cross the blood brain barrier
[1]; [10]
  concentration up to which no effect on cell growth (not sensitive): > 10 µM
Parental ACE1 cells
  effect on cell growth (sensitivity): did not affect
Parental ACE1 cells; [10]
  concentration up to which no effect on cell growth (not sensitive): > 10 µM

## Cn1c(=O)n(-c2ccc(C(C)(C)C#N)cc2)c2c3cc(-c4cnc5ccccc5c4)ccc3ncc21 [BEZ-235, reference compound]
[1]
  effect on cell growth (sensitivity): sensitive
Parental ACE1 cells
  effect on cell growth (sensitivity): sensitive
